Measurements from ChEMBL document CHEMBL4311956, “A Qualified Success: Discovery of a New Series of ATAD2 Bromodomain Inhibitors with a Novel Binding Mode Using High-Throughput Screening and Hit Qualification” (J Med Chem, 2019).
Blank lines part the entries; values can stand above or below the molecule they belong to. Calls of active or inactive are those of the source.

Tests used:
[1] = molecular target: T1, ATPase family AAA domain-containing protein 2 (Homo sapiens, UniProt Q6PL18); test: Displacement of biotinylated H4 peptide from His6/FLAG-tagged TEV fused ATAD2 bromodomain (950 to 1148 residues) (unknown origin) expressed in Escherichia coli BL21(DE3) cells after 30 mins by TR-FRET assay
T1 sequence (Q6PL18 whole entry): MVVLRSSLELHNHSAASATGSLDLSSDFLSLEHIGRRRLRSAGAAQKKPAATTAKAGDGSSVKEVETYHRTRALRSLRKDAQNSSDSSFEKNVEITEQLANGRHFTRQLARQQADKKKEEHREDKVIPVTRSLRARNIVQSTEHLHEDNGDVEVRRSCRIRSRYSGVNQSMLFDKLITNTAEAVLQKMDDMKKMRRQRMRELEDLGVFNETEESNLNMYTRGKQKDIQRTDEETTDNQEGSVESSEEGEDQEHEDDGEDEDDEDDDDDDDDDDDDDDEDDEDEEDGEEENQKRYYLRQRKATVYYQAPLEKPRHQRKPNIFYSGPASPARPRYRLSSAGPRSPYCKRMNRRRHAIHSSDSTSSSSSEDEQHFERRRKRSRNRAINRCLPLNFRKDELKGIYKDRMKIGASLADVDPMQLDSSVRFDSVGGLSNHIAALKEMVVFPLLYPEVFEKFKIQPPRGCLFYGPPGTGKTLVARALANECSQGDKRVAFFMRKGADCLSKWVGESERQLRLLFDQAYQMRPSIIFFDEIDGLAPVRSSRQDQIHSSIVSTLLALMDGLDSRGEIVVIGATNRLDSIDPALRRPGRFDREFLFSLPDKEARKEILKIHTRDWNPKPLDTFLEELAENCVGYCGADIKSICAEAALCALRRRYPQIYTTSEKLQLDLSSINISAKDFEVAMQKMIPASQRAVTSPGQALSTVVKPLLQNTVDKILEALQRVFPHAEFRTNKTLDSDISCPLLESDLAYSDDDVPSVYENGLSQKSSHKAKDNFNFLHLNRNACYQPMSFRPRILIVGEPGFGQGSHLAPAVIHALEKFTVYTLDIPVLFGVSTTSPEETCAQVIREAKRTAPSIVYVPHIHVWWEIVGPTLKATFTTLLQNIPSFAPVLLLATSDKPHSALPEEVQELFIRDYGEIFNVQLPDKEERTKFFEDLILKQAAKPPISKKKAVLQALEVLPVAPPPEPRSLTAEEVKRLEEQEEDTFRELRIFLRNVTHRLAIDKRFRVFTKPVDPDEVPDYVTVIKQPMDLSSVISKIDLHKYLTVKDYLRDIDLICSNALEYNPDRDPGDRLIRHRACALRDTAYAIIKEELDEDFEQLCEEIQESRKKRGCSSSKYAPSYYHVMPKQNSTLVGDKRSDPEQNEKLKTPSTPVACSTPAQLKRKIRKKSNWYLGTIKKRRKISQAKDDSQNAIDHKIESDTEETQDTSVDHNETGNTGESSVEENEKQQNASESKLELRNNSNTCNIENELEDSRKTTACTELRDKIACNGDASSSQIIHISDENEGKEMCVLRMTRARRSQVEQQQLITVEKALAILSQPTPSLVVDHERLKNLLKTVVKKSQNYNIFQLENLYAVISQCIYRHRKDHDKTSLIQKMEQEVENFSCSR
How it was run: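 TR-FRET acetylated-peptide displacement assay using 6H-Flag-tev ATAD2(950–1148). Used for the HTS: single-concentration primary screen with digital plate-pattern correction, then replated duplicate retest and dose–response. A curve-fit cutoff of IC50 > 30 μM applies.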

[2] = molecular target: T2, ATPase family AAA domain-containing protein 2 (Homo sapiens) (UniProt Q6PL18); test: Displacement of SGRG-K(Ac)-GG-K(Ac)-GLG-K(Ac)-GGAKRHRKV-biotin) from His6/FLAG-tagged TEV fused ATAD2 bromodomain (981 to 1121 residues) (unknown origin) expressed in Escherichia coli BL21(DE3) cells up to 10 uM after 30 mins by TR-FRET assay
T2 sequence (whole entry): T1 sequence (Q6PL18 whole entry)

[3] = molecular target: T2, ATPase family AAA domain-containing protein 2 (Homo sapiens); test: Binding affinity to 15N-labelled ATAD2 (981 to 1108 residues) (unknown origin) at 100 uM by 1H-15N HSQC NMR analysis
How it was run: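 15N–1H HSQC spectra of labelled ATAD2 bromodomain recorded with and without compound at 100 μM. Binding is judged from spectral changes.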

[4] = molecular target: Bromodomain-containing protein 4 (Homo sapiens, UniProt O60885, Y390A); test: Displacement of Alexa Fluor 647 labelled ligand from His6-tagged BRD4 BD1 (1 to 477 residues)/BD2 Y390A mutant (unknown origin) after 30 mins by TR-FRET assay
How it was run: (§1)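 BET selectivity by TR-FRET fluoroligand displacement. Uses tandem BET bromodomain constructs carrying a mutation in the non-assayed bromodomain.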

[5] = molecular target: Bromodomain-containing protein 4 (Homo sapiens, UniProt O60885, Y97A); test: Displacement of Alexa Fluor 647 labelled ligand from His6-tagged BRD4 BD2 (1 to 477 residues)/BD1 Y97A mutant (unknown origin) after 30 mins by TR-FRET assay; how it was run: as §1
[6] = molecular target: T1, ATPase family AAA domain-containing protein 2; test: Displacement of Alexa Fluor 488 labelled ligand from ATAD2 bromodomain (981 to 1121 residues) (unknown origin) expressed in Escherichia coli BL21(DE3) cells after 30 mins by TR-FRET assay
[7] = molecular target: T1, ATPase family AAA domain-containing protein 2; test: Binding affinity to human partial length ATAD2A (Q981 to R1108 residues) expressed in Escherichia coli BL21(DE3) cells after 1 hr by competitive binding assay

- IC50 [1]: 0.03 µM
- Activity [2]: inactive
- Activity [3]: inactive
Compound: CN1CCN(c2nc(C(=O)c3ccccc3)c3cnn(C)c3n2)CC1

- IC50 [4]: > 50.1 µM
- IC50 [5]: 31.6 µM
- IC50 [6]: 0.631 µM
Compound: CC1CCCN(S(=O)(=O)c2cc(NC(=O)CN3C(=O)CNC3=O)ccc2Br)C1 (configuration not stated)

- Kd [7]: 44 µM
Compound: CCOC(=O)Nc1cc(-c2ccc(C)c(NS(C)(=O)=O)c2)nn2c(C)nnc12
